In data set [1] the target is T1, Indoleamine 2,3-dioxygenase 1 (Homo sapiens, UniProt P14902). The data set is described as follows: Inhibition of human IDO1 expressed in Escherichia coli at 10 uM using L-tryptophan as substrate after 1 hr by UV absorption analysis. The procedure, abridged:
(§1)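 N-terminal human IDO1 or TDO was expressed in E. coli and Ni affinity-purified. Enzyme (100 nM) was incubated with compounds for 1 h at room temperature in Ca/Mg-free potassium phosphate buffer with […], 40 mM ascorbate, 200 µg/ml catalase and 20 µM methylene blue. Stop: 30% TCA, 65°C 15 min. Kynurenine read with DMAB at 480 nm against a standard curve. Triplicate, mean ± SD.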
Target sequence in this assay (P14902 whole entry, looked up): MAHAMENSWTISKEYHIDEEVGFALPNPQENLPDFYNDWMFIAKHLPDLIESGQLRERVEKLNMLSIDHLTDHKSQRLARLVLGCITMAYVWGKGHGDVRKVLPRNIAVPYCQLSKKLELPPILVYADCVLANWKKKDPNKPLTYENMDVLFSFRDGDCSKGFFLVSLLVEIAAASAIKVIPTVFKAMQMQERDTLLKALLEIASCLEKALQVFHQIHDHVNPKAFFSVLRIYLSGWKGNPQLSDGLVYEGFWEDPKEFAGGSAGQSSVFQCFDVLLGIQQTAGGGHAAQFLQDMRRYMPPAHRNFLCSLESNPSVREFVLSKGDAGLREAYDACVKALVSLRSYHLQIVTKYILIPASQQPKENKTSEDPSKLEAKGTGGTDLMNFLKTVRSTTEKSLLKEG

Data set [2] addresses T2, Tryptophan 2,3-dioxygenase (Homo sapiens, UniProt P48775). The data set is described as follows: Inhibition of human TDO expressed in Escherichia coli at 10 uM using L-tryptophan as substrate after 1 hr by UV absorption analysis. An outline of the steps: as §1
Target sequence in this assay (P48775 whole entry, looked up): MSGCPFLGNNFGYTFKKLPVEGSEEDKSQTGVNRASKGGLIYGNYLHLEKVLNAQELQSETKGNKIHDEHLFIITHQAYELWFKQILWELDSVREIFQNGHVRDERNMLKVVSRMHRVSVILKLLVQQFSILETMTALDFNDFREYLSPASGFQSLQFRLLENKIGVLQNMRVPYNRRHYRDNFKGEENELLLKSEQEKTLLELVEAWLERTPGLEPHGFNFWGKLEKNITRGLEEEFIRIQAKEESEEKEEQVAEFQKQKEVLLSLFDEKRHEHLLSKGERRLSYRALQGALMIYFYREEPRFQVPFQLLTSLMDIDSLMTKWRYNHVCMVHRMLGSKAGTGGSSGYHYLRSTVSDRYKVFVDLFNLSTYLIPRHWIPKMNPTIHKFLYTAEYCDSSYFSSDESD
For data set [3], the target named is T2, Tryptophan 2,3-dioxygenase. The data set is described as follows: Inhibition of TDO (unknown origin).
Target sequence in this assay (P48775 whole entry): as the sequence (P48775 whole entry, looked up) above
The test system of data set [4] is CT26. The data set is described as follows: Antitumor activity against mouse CT26 cells transplanted in Balb/c mouse assessed as tumor growth inhibition at 20 mg/kg/day, po administered for 18 consecutive days relative to control. Particulars: read-out: TGI. In kind it is functional. An outline of the steps:
(§2)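 CT26 cells (100 µL of 1 × 10^7 cells/mL suspension) were injected s.c. into Balb/c mice. After 4 days, mice were randomized, 6 per group, and dosed orally once daily at 20, 40 or 80 mg/kg/day. Vehicle was 5% DMSO, 20% PEG400 and 75% deionized water. Tumors were measured by caliper every 3 days; volume = a × b²/2.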

The target in data set [5] is T1, Indoleamine 2,3-dioxygenase 1. Kind of data set: Inhibition of IDO1 in IFN-gamma-induced human HeLa cells assessed as reduction in L-kynurenine level after 24 hrs. In kind it is cell-based. An outline of the steps: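 HeLa cells were plated for 24 h, then given IFNγ (50 ng/mL) plus inhibitors for 24 h; vehicle was 0.5% DMSO. Medium was mixed with 30% TCA and centrifuged. Supernatant kynurenine was reacted with 2% p-DMAB in acetic acid, read at 480 nm and quantified against an L-kynurenine standard curve. Triplicate, mean ± SD.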

Data set [6] has as its system HeLa. Kind of data set: Reduction in IFN-gamma-induced IDO1 expression in human HeLa cells by Western blot analysis. In kind it is functional, cell-based. An outline of the steps: (§3)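 HeLa cells were pretreated for 2 h with inhibitors (10, 20, 50 µM) or a JAK inhibitor (1 µM), then given IFNγ 50 ng/mL for 24 h; 0.5% DMSO served as negative control. RIPA lysates with equal protein were run on 10% SDS-PAGE and blotted to nitrocellulose. Probes: rabbit anti-IDO1 (1:1000) and anti-GAPDH (1:4000) overnight at 4°C; HRP anti-rabbit 90 min.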
(A western blot detects proteins with antibodies after separation by electrophoresis.)

Data set [7] concerns the target T2, Tryptophan 2,3-dioxygenase. The data set is described as follows: Inhibition of human TDO expressed in human A172 assessed as reduction in kynurenine formation using L-tryptophan as substrate after 24 hrs. An outline of the steps: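 A172 cells, which express TDO highly, were plated at 2 × 10^4 cells/well overnight. Cells were then exposed to compounds with L-Trp (20 µg/ml) for 24 h. Medium was treated with 30% TCA at 65°C for 30 min and centrifuged. Kynurenine was measured with 2% p-DMAB at 480 nm against an L-kynurenine standard curve.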

In data set [8] the test system is CT26. The data set is described as follows: Antitumor activity against mouse CT26 cells transplanted in Balb/c mouse assessed as tumor growth inhibition at 80 mg/kg/day, po administered for 18 consecutive days relative to control. Format: functional. Conditions: read-out: TGI. An outline of the steps:
as §2

In data set [9] the test system is CT26. Kind of data set: Antitumor activity against mouse CT26 cells transplanted in Balb/c mouse assessed as tumor growth inhibition at 40 mg/kg/day, po administered for 18 consecutive days relative to control. Format: functional. Conditions: read-out: TGI. The procedure, abridged:
as §2

In data set [10] the target is T1, Indoleamine 2,3-dioxygenase 1. Kind of data set: Inhibition of human IDO1 expressed in Escherichia coli using L-tryptophan as substrate after 1 hr by UV absorption analysis. The procedure, abridged: as §1
Target sequence in this assay (P14902 whole entry): as the sequence (P14902 whole entry, looked up) above
The target in data set [11] is T2, Tryptophan 2,3-dioxygenase. Kind of data set: Inhibition of human TDO expressed in Escherichia coli at using L-tryptophan as substrate after 1 hr by UV absorption analysis. The procedure, abridged: as §1
Target sequence in this assay (P48775 whole entry): as the sequence (P48775 whole entry, looked up) above
In data set [12] the test system is HeLa. Kind of data set: Reduction in IFN-gamma-induced GAPDH expression in human HeLa cells by Western blot analysis. Format: ADME, cell-based. An outline of the steps: as §3
Data set [13] concerns HeLa. The data set is described as follows: Effect on IFN-gamma-induced IDO1 expression in human HeLa cells at 10 to 50 uM by Western blot analysis. In kind it is functional, cell-based. The procedure, abridged: as §3

The values that follow come from ChEMBL document CHEMBL4368939, “4,6-Substituted-1H-Indazoles as potent IDO1/TDO dual inhibitors” (Bioorg Med Chem, 2019).

Molecules are shown by their SMILES. The source made the active and inactive calls. The calls are words filed in the database; no cut-off is given here.

One may read the inhibition as how much of the control response was suppressed. Turning to `O=C(Nc1ccc(CCNc2cc(Br)cc3[nH]ncc23)cc1)NC1CCOCC1`, in data set [1], the inhibition entry was “inactive”. In addition, the inhibition in data set [2] turned out to be 20%.
As for `CC(Nc1cc(Br)cc2[nH]ncc12)c1ccc([N+](=O)[O-])cc1` (stereo not drawn), the inhibition in [1] worked out at 17%; in data set [2], 56%.
Regarding `Oc1ccc(CNc2cc(Br)cc3[nH]ncc23)c(O)c1`, the inhibition in data set [1] came out at 40%. In addition, the inhibition entry in data set [2] was “inactive”.
Taken in the same sequence, the figures for `Brc1cc(NCc2cccs2)c2cn[nH]c2c1` were 54% and 53%.
On to `CC(=O)Nc1ccc(CNc2cc(Br)cc3[nH]ncc23)cc1`, for which, in data set [1], the inhibition amounted to 48%. Besides, in data set [2], the inhibition result is “inactive”.
Taken in the same sequence, the figures for `Nc1cccc(CNc2cc(Br)cc3[nH]ncc23)c1` were 31% and “inactive”.
Take `Brc1cc(NCc2ccco2)c2cn[nH]c2c1`: the inhibition in [1] turned out to be 29%; in data set [2] it was 64%.
For the compound `Oc1ccc(CNc2cc(Br)cc3[nH]ncc23)cc1F`, the inhibition in data set [1] is 52%; in [2] it was 26%.
For `CC(C)Nc1cc(Br)cc2[nH]ncc12` the same measures were 47% and “inactive”.
With `Oc1ccc(CNc2cc(Br)cc3[nH]ncc23)cc1O`, the inhibition in data set [1] came to 50%. Also, the inhibition entry in [2] was “inactive”.
For the compound `Oc1ccc(CNc2cc(Br)cc3[nH]ncc23)cc1Cl`, the inhibition in data set [1] amounted to 60%; in [2] it was 19%.
Taken in the same sequence, the figures for `Cc1cc(CNc2cc(Br)cc3[nH]ncc23)ccc1O` were 28% and 30%.
In data set [1], `CC(Nc1cc(Br)cc2[nH]ncc12)c1ccccc1` (stereo not drawn) came in with an inhibition of 14%. The inhibition result in data set [2] is “inactive”.
Taken in the same sequence, the figures for `Nc1ccc(CNc2cc(Br)cc3[nH]ncc23)cc1` were 3% and 24%.
For `NS(=O)(=O)c1ccc(CNc2cc(Br)cc3[nH]ncc23)cc1` the same measures were 20% and 75%.
In turn, `Nc1ccc2ccccc2c1CNc1cc(Br)cc2[nH]ncc12` displayed an inhibition in data set [1] of 15%. Moreover, in data set [2], the inhibition entry is “inactive”.
In the case of `FC(F)(F)c1cccc(CNc2cc(Br)cc3[nH]ncc23)c1`, the inhibition in [1] is 16%; in data set [2], 56%.
As a reminder, the IC50 is the concentration that inhibits the measured activity by half. In turn, `CN1CCN(C(=O)c2ccc(Cn3nnc4c3C(=O)c3ccccc3C4=O)cc2)CC1` displayed an IC50 in data set [3] of 30 nM.
For the compound `NS(=O)(=O)NCCNc1nonc1/C(=N/O)Nc1ccc(F)c(Br)c1` [EPACADOSTAT], the inhibition in vivo at 20 mg/kg/day in the data set with CT26 [4] was 39.2%.
Regarding `ONc1ccc(CNc2cc(Br)cc3[nH]ncc23)cc1`, the inhibition entry in data set [1] is “inactive”. The inhibition in [2] is 6%.
Turning to `Brc1cc(NCc2cccc3nonc23)c2cn[nH]c2c1`, the inhibition in [1] was 91%; in data set [2] it was 85%; in [5] it was “Dose-dependent effect”; in [7], “Dose-dependent effect”. Besides, the IC50 in [5] came out at 1370 nM; in data set [7], 7.54 µM; in data set [10], 740 nM; in [11], 2940 nM. Besides, the Activity result was “Dose-dependent effect” in the data set on HeLa [6] and “Toxic” in the data set with HeLa [12]. The inhibition in vivo at 80 mg/kg/day with CT26 [8] was determined as 47.3%. For the same compound, the inhibition in vivo at 40 mg/kg/day in the data set on CT26 [9] is 38.1%. In the data set with CT26 [4], the inhibition in vivo at 20 mg/kg/day worked out at 21.7%.
On to `Oc1ccc(CNc2cc(Br)cc3[nH]ncc23)cc1`, for which the inhibition result in [2] and in [5] was “inactive” each time. In addition, the outcome in the data set with HeLa [13] was inactive.
Compound `Nc1ccc(CCNc2cc(Br)cc3[nH]ncc23)cc1` yielded an inhibition in data set [1] of 2%. In addition, the inhibition result in [2] is “inactive”.
For `Brc1cc(NCc2cccc3sccc23)c2cn[nH]c2c1` the same measures were 3% and 56%.
Turning to `OC1CCCC(Nc2cccc(CNc3cc(Br)cc4[nH]ncc34)c2)C1` (stereo not drawn), the inhibition came to 52% in data set [1] and 50% in data set [2].
In [1], `Nc1ccccc1CNc1cc(Br)cc2[nH]ncc12` displayed an inhibition of 36%. Further, the inhibition entry in data set [2] is “inactive”.
Taken in the same sequence, the figures for `O=C1CCCC(Nc2cccc(CNc3cc(Br)cc4[nH]ncc34)c2)C1` (stereo not drawn) were 52% and 46%.
Taken in the same sequence, the figures for `Nc1ccccc1CC(=O)Nc1ccc(CCNc2cc(Br)cc3[nH]ncc23)cc1` were 3% and 29%.
For `ONc1cccc(CNc2cc(Br)cc3[nH]ncc23)c1`, the inhibition in [1] was 53%. The inhibition entry in data set [2] is “inactive”.
For `O=C(O)CNc1cccc(CNc2cc(Br)cc3[nH]ncc23)c1` the same measures were 57% and “inactive”.
Turning to `Brc1cc(NCc2ccncc2)c2cn[nH]c2c1`, the figures for the inhibition in data set [1] and in data set [2] were 54% and 55%, respectively.
As for `Brc1cc(NCc2ccc3c(c2)OCO3)c2cn[nH]c2c1`, the inhibition turned out to be 68% in [1] and 62% in [2].
In turn, `Oc1ccc(CNc2cc(Br)cc3[nH]ncc23)c(F)c1` registered an inhibition in [1] of 69%. In addition, the inhibition entry in [2] is “inactive”.
As for `Cc1cc(O)ccc1CNc1cc(Br)cc2[nH]ncc12`, the inhibition is 60% in data set [1] and 19% in [2].
As to `OCc1ccc(CNc2cc(Br)cc3[nH]ncc23)cc1`, the inhibition was determined as 45% in data set [1] and 56% in [2].
In the case of `O=C1c2ccccc2-n2c1nc1ccccc1c2=O` [TRYPTANTHRIN], the IC50 in data set [3] turned out to be 900 nM.
For the compound `Nc1cc(CNc2cc(Br)cc3[nH]ncc23)ccc1O`, the inhibition in data set [1] turned out to be 32%. In addition, the inhibition entry in [2] was “inactive”.
Turning to `Brc1cc(NCc2cnc[nH]2)c2cn[nH]c2c1`, the inhibition is 16% in [1] and 54% in [2].
Taken in the same sequence, the figures for `N#Cc1ccc(CNc2cc(Br)cc3[nH]ncc23)cc1` were 70% and 73%.
For the compound `Nc1nc(CNc2cc(Br)cc3[nH]ncc23)cs1`, the inhibition entry in [1] is “inactive”. The inhibition in data set [2] was determined as 73%.
On to `Oc1cccc(CNc2cc(Br)cc3[nH]ncc23)c1`, for which the inhibition amounted to 45% in [1] and 55% in data set [2].
With `CCOC(=O)CNc1cccc(CNc2cc(Br)cc3[nH]ncc23)c1`, in [1], the inhibition was 29%. Also, the inhibition result in data set [2] is “inactive”.
